Assays:
SK-BR-3 [1] = test: Cell cycle arrest in human SK-BR-3 cells assessed as accumulation at Sub-G1 phase at 0.25 uM after 3 hrs using propidium iodide staining by FACS analysis; assay type: functional
SK-BR-3 [2] = test: Cell cycle arrest in human SK-BR-3 cells assessed as accumulation at S phase at 0.10 uM after 3 hrs using propidium iodide staining by FACS analysis; assay type: functional
Procedure, shortened: (§1)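 SKBR-3 cells in RPMI1640 with 10% heat-inactivated FBS at 37 °C and 5% CO₂ were treated for the stated times. Cells were fixed overnight in 70% EtOH at −20 °C, then stained with propidium iodide buffer (38 mM sodium citrate pH 7.5, 69 µM PI, 120 µg/mL RNase A) for 15 min at room temperature in the dark. Up to 1×10⁴ gated cells were analyzed by flow cytometry, giving percent distribution per phase.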

SK-BR-3 [3] = test: Cell cycle arrest in human SK-BR-3 cells assessed as accumulation at G1 phase at 0.10 uM after 6 hrs using propidium iodide staining by FACS analysis; assay type: functional; procedure, shortened: as §1
SK-BR-3 [4] = test: Cell cycle arrest in human SK-BR-3 cells assessed as accumulation at Sub-G1 phase at 0.50 uM after 12 hrs using propidium iodide staining by FACS analysis; assay type: functional
SK-BR-3 [5] = test: Cell cycle arrest in human SK-BR-3 cells assessed as accumulation at G1 phase at 0.25 uM after 18 hrs using propidium iodide staining by FACS analysis; assay type: functional; procedure, shortened: as §1
SK-BR-3 [6] = test: Cell cycle arrest in human SK-BR-3 cells assessed as accumulation at G2/M phase at 0.25 uM after 18 hrs using propidium iodide staining by FACS analysis; assay type: functional; procedure, shortened: as §1
SK-BR-3 [7] = test: Cell cycle arrest in human SK-BR-3 cells assessed as accumulation at Sub-G1 phase at 0.50 uM after 18 hrs using propidium iodide staining by FACS analysis; assay type: functional
SK-BR-3 [8] = test: Cell cycle arrest in human SK-BR-3 cells assessed as accumulation at G2/M phase at 0.50 uM after 18 hrs using propidium iodide staining by FACS analysis; assay type: functional; procedure, shortened: as §1
SK-BR-3 [9] = test: Cell cycle arrest in human SK-BR-3 cells assessed as accumulation at G1 phase at 0.10 uM after 24 hrs using propidium iodide staining by FACS analysis; assay type: functional; procedure, shortened: as §1
SK-BR-3 [10] = test: Cell cycle arrest in human SK-BR-3 cells assessed as accumulation at G1 phase at 0.25 uM after 24 hrs using propidium iodide staining by FACS analysis; assay type: functional; procedure, shortened: as §1
SK-BR-3 [11] = test: Cell cycle arrest in human SK-BR-3 cells assessed as accumulation at Sub-G1 phase at 5 uM after 24 hrs using propidium iodide staining by FACS analysis; assay type: functional
SK-BR-3 [12] = test: Cell cycle arrest in human SK-BR-3 cells assessed as accumulation at G1 phase at 5 uM after 24 hrs using propidium iodide staining by FACS analysis; assay type: functional; procedure, shortened: as §1
CCRF-CEM = test: Growth inhibition of human CCRF-CEM cells after 48 hrs by SRB assay; assay type: functional
RPMI-8226 = test: Growth inhibition of human RPMI8226 cells after 48 hrs by SRB assay; assay type: functional
NCI-H522 = test: Growth inhibition of human NCI-H522 cells after 48 hrs by SRB assay; assay type: functional
COLO 205 = test: Growth inhibition of human COLO205 cells after 48 hrs by SRB assay; assay type: functional
SNB-75 = test: Growth inhibition of human SNB75 cells after 48 hrs by SRB assay; assay type: functional
U-251 = test: Growth inhibition of human U251 cells after 48 hrs by SRB assay; assay type: functional
SK-MEL-2 = test: Growth inhibition of human SK-MEL-2 cells after 48 hrs by SRB assay; assay type: functional
UACC-257 = test: Growth inhibition of human UACC257 cells after 48 hrs by SRB assay; assay type: functional
IGROV-1 = test: Growth inhibition of human IGROV1 cells after 48 hrs by SRB assay; assay type: functional
OVCAR-4 = test: Growth inhibition of human OVCAR4 cells after 48 hrs by SRB assay; assay type: functional
SK-OV-3 = test: Growth inhibition of human SKOV3 cells after 48 hrs by SRB assay; assay type: functional
A498 = test: Growth inhibition of human A498 cells after 48 hrs by SRB assay; assay type: functional
MCF7 = test: Growth inhibition of human MCF7 cells after 48 hrs by SRB assay; assay type: functional
MDA-MB-468 = test: Growth inhibition of human MDA-MB-468 cells after 48 hrs by SRB assay; assay type: functional
Mus musculus = test: Acute toxicity in nude mouse assessed as body weight loss at 100 to 400 mg/kg administered as single dose measured after 2 weeks; assay type: organism-based; set-up: dose 100-400 mg/kg; settings: in vivo, 336 h
[13] = Terminal half life in Sprague-Dawley rat at 20 mg/kg, ip; assay type: ADME, organism-based; set-up: dose 20 mg/kg, route intraperitoneal; settings: in vivo, read-out: beta t1/2 (converted)
Procedure, shortened: (§2)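 Male Sprague–Dawley rats (300–350 g, n=3), fasted overnight with water allowed. Single 20 mg/kg i.p. dose in PBS with 0.1% Tween80 and 20% DMSO. Blood taken from saphenous and femoral veins into heparinized tubes at 0, 0.25, 0.5, 1, 2, 4, 8 and 24 h. Plasma quantified by LC-MS/MS (MRM, 483.3→404.3) after tert-butyl methyl ether/hexane extraction. Parameters derived non-compartmentally.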

[14] = Mean residence time (0 to t) in Sprague-Dawley rat at 20 mg/kg, ip; assay type: ADME, organism-based; set-up: dose 20 mg/kg, route intraperitoneal; settings: in vivo; procedure, shortened: as §2
SK-BR-3 [15] = test: Cell cycle arrest in human SK-BR-3 cells assessed as accumulation at Sub-G1 phase at 5 uM after 3 hrs using propidium iodide staining by FACS analysis; assay type: functional
SK-BR-3 [16] = test: Cell cycle arrest in human SK-BR-3 cells assessed as accumulation at G2/M phase at 0.50 uM after 3 hrs using propidium iodide staining by FACS analysis; assay type: functional; procedure, shortened: as §1
SK-BR-3 [17] = test: Cell cycle arrest in human SK-BR-3 cells assessed as accumulation at S phase at 5 uM after 6 hrs using propidium iodide staining by FACS analysis; assay type: functional

Cc1ccc(C)c(COc2cc(NC(=O)c3ccc4c(c3)OCO4)ccc2N(C)S(C)(=O)=O)c1
Activity (SK-BR-3 [1]): 3.23% | Activity (SK-BR-3 [2]): 17.2% | Activity (SK-BR-3 [3]): 71.43% | Activity (SK-BR-3 [4]): 6.36% | Activity (SK-BR-3 [5]): 73.42% | Activity (SK-BR-3 [6]): 10.57% | Activity (SK-BR-3 [7]): 8.47% | Activity (SK-BR-3 [8]): 22.27% | Activity (SK-BR-3 [9]): 67.9% | Activity (SK-BR-3 [10]): 41.27% | Activity (SK-BR-3 [11]): 27.62% | Activity (SK-BR-3 [12]): 31.87% | GI50 (CCRF-CEM): 48.5 nM | TGI (CCRF-CEM): > 100000 nM | growth inhibition (GI) (CCRF-CEM): Dose-dependent effect | CC50 (CCRF-CEM; read-out: LC50 (the source's name)): > 100000 nM | growth inhibition (GI) (RPMI-8226): Dose-dependent effect | GI50 (RPMI-8226; RPMI-8226, 48 h): 290 nM | CC50 (RPMI-8226; RPMI-8226, 48 h, read-out: LC50 (the source's name)): > 100000 nM | growth inhibition (GI) (NCI-H522): Dose-dependent effect | GI50 (NCI-H522; NCI-H522, 48 h): 33.5 nM | TGI (NCI-H522; NCI-H522, 48 h): 240 nM | CC50 (NCI-H522; NCI-H522, 48 h, read-out: LC50 (the source's name)): > 100000 nM | growth inhibition (GI) (COLO 205): Dose-dependent effect | GI50 (COLO 205; COLO 205, 48 h): 318 nM | TGI (COLO 205; COLO 205, 48 h): 1070 nM | CC50 (COLO 205; COLO 205, 48 h, read-out: LC50 (the source's name)): > 100000 nM | growth inhibition (GI) (SNB-75): Dose-dependent effect | GI50 (SNB-75; SNB-75, 48 h): 266 nM | CC50 (SNB-75; SNB-75, 48 h, read-out: LC50 (the source's name)): > 100000 nM | growth inhibition (GI) (U-251): Dose-dependent effect | GI50 (U-251; U-251, 48 h): 266 nM | TGI (U-251; U-251, 48 h): 21900 nM | CC50 (U-251; U-251, 48 h, read-out: LC50 (the source's name)): > 100000 nM | growth inhibition (GI) (SK-MEL-2): Dose-dependent effect | GI50 (SK-MEL-2; SK-MEL-2, 48 h): 89.7 nM | TGI (SK-MEL-2; SK-MEL-2, 48 h): 616 nM | CC50 (SK-MEL-2; SK-MEL-2, 48 h, read-out: LC50 (the source's name)): > 100000 nM | growth inhibition (GI) (UACC-257): Dose-dependent effect | GI50 (UACC-257; UACC-257, 48 h): 144 nM | TGI (UACC-257; UACC-257, 48 h): > 100000 nM | CC50 (UACC-257; UACC-257, 48 h, read-out: LC50 (the source's name)): > 100000 nM | growth inhibition (GI) (IGROV-1): Dose-dependent effect | GI50 (IGROV-1; IGROV-1, 48 h): 237 nM | TGI (IGROV-1; IGROV-1, 48 h): > 100000 nM | CC50 (IGROV-1; IGROV-1, 48 h, read-out: LC50 (the source's name)): > 100000 nM | growth inhibition (GI) (OVCAR-4): Dose-dependent effect | TGI (OVCAR-4; OVCAR-4, 48 h): > 100000 nM | CC50 (OVCAR-4; OVCAR-4, 48 h, read-out: LC50 (the source's name)): > 100000 nM | growth inhibition (GI) (SK-OV-3): Dose-dependent effect | GI50 (SK-OV-3; SK-OV-3, 48 h): 285 nM | TGI (SK-OV-3; SK-OV-3, 48 h): > 100000 nM | CC50 (SK-OV-3; SK-OV-3, 48 h, read-out: LC50 (the source's name)): > 100000 nM | growth inhibition (GI) (A498): Dose-dependent effect | TGI (A498; A498, 48 h): 853 nM | CC50 (A498; A498, 48 h, read-out: LC50 (the source's name)): > 100000 nM | growth inhibition (GI) (MCF7): Dose-dependent effect | TGI (MCF7; MCF7, 48 h): > 100000 nM | CC50 (MCF7; MCF7, 48 h, read-out: LC50 (the source's name)): > 100000 nM | growth inhibition (GI) (MDA-MB-468): Dose-dependent effect | GI50 (MDA-MB-468; MDA-MB-468, 48 h): 155 nM | TGI (MDA-MB-468; MDA-MB-468, 48 h): 401 nM | Activity (Mus musculus): Non-toxic | half-life [13]: 3.12 h | MRT last [14]: 6 h | Activity (SK-BR-3 [15]): 2.81% | Activity (SK-BR-3 [16]): 11.54% | Activity (SK-BR-3 [17]): 14.61%

Source: ChEMBL document CHEMBL1932938, “From COX-2 inhibitor nimesulide to potent anti-cancer agent: synthesis, in vitro, in vivo and pharmacokinetic evaluation” (Eur J Med Chem, 2012)
